About 250 (0.93%) of roughly 27,000 compounds were called active.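 Rule for the calls: active = mutant luminescence inhibited past about 50% while wild type luminescence and mutant growth stay under set limits (limit read from the data); inconclusive = mutant versus wild type luminescence inhibition gap past a set limit; inactive = the rest.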 What follows is part of a selection rich in actives, with near analogues and random picks from the rest.
assay: mutant yeast GCN4 reporter luminescence inhibitors – S. cerevisiae, eIF2B-epsilon R284H, Beta-Glo luminescence, primary screen (AID 688); settings: GCN4-lacZ luminescence; growth inhibition: measured here: mutant yeast growth, toxicity, concentration not given here; inhibition: stronger effect = higher value, screened at 25 µM (by protocol)
How it was run: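 System: Yeast eIF2B-epsilon R284H mutant carrying GCN4–beta-galactosidase fusion | Read-out basis: Percent inhibition, luminescence and growth | Compound: 25 µM single dose | Times: 16 h at 30 °C exposure | Measured by: Luminescence and A595 | Buffer or medium: YPD medium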

Compound | inhibition | growth inhibition [%]
CNC(=S)N1N=C(c2ccccc2)CC1c1ccc(Br)cc1 (stereo unspecified) | 17.7% (inactive) | -12.5
COCCOCCn1cnc2ccccc21 | 18.1% (inactive) | 6.67
CC/C(=N\O)C(C)(C)/[N+]([O-])=C/c1ccc(Br)cc1 | 9.15% (inactive) | 5.26
CCCCNS(=O)(=O)c1ccc(S(=O)(=O)n2cnc3ccccc32)cc1 | -22.7% (inactive) | -31.6
CC(C)CC(N=C1NC(C)(C)Cc2ccccc21)C(=O)O (stereo unspecified) | 6.22% (inactive) | 21.1
CCCNC(=O)NCc1ccc(N2CCCC2=O)cc1 | 10.8% (inactive) | 12.5
CCOc1ccccc1N=C1NC(=O)CS1 | -14.3% (inactive) | –
COCc1[nH][nH]c(=O)c1C=Nc1ccc(F)cc1F | 24.1% (inactive) | 18.9
c1csc(-c2nc(-c3ccncc3)no2)c1 | 2.34% (inactive) | 6.45
CCNc1nc(N)nc(Oc2ccc(OCC)nn2)n1 | 31.6% (inactive) | -12.5
Cc1ccc(-n2c(SCC(=O)Nc3ccc4c(c3)OCO4)nnc2-c2ccccn2)cc1 | -3.69% (inactive) | -2.78
CCOC(=O)c1sc(C)c2c1NC(C)(c1cccc3ccccc13)NC2=O (stereo unspecified) | -8.97% (inactive) | 2.7
CC(=O)OCc1cc2cc(C)ccc2[nH]c1=O | -23.7% (inactive) | -2.5
CCN(CC(=O)Nc1ccccc1OC)C(=O)Cn1cnc2ccccc2c1=O | 6.69% (inactive) | -14.3
CCc1nnc(NC(=O)CSc2nc3ccccc3c(=O)n2CCCOC)s1 | -1.74% (inactive) | -4.35
O=C(CS(=O)(=O)Cc1ccccc1)Nc1cccnc1 | 11.1% (inactive) | –
COc1ccc(OC)c(NC(=O)CN2CCN(C(=O)c3ccco3)CC2)c1 | 17.4% (inactive) | 18.5
CN(Cc1nc2ccccc2c(=O)[nH]1)Cc1cc(=O)oc2ccc3ccccc3c12 | 16.8% (inactive) | 9.38
COc1ccc(C2=NO[C@@H]3C(=O)N(Cc4ccccc4)C(=O)[C@H]23)cc1OC | 7.78% (inactive) | 14.3
O=C(c1cc2sccc2n1Cc1ccc(F)cc1)N1CCc2ccccc21 | 26.8% (inactive) | 13.5
COc1ccc(CNC(=O)CCn2cccc2)cc1 | 18.8% (inactive) | 33.3
CCCC(=O)N(CCc1ccccc1)Cc1nc2ccccc2c(=O)[nH]1 | -3.55% (inactive) | 19

Compound | inhibition | growth inhibition [%]
Cc1ccc2c(CSc3nncs3)cc(=O)oc2c1 | -21.6% (inactive) | -14.7
O=C(Nc1nncs1)c1cccc(S(=O)(=O)N2CCCCC2)c1 | -2.85% (inactive) | -27.3
CCn1nnc(NC(=O)c2cc(Cl)c(OC)c(Cl)c2)n1 | 17.4% (inactive) | 18.5
c1ccc(-n2ncc3c2ncn2c(C4CCCCC4)nnc32)cc1 | 16.1% (inactive) | –
Cn1c(SCC(=O)C(C)(C)C)nnc1-c1ccccn1 | 20.3% (inactive) | 12.8
CC(C)COC(=O)c1ccc(NC(=O)C2C3C=CC(C3)C2C(=O)O)cc1 (stereo unspecified) | 15.8% (inactive) | 20.7
CCOC(=O)CSc1nnc(CNC(=O)Cc2ccccc2)n1-c1ccccc1OC | 36.1% (inactive) | -1.72
O=C(NC1(C(F)(F)F)NC(=O)N(Cc2cccnc2)C1=O)c1ccccc1Cl (stereo unspecified) | 12.7% (inactive) | -9.52
CCOCN(C(=O)Cn1c(C(C)O)nc2ccccc21)c1c(C)cccc1CC (stereo unspecified) | 20.1% (inactive) | -7.69
COCc1nnc(NC(=O)CS(=O)(=O)Cc2ccccc2)s1 | 8.87% (inactive) | -13.8
O=C(Nc1cccnc1)c1noc2c1CCCCC2 | 69% (active) | 3.45
O=C(NCc1ccccn1)c1cc(-c2ccccc2Cl)on1 | 8.32% (inactive) | 9.09
COC(=O)C1=C(C)NC(=O)NC1/C=C/c1ccccc1 (stereo unspecified) | 22.3% (inactive) | -4.55
CCCc1nc2c3cnn(-c4cccc(Cl)c4)c3ncn2n1 | 17.9% (inactive) | –
CC(=O)Nc1ccc(NC(=O)CSCc2cnn(-c3ccccc3)c2-n2cccc2)cc1 | 13.1% (inactive) | -16.7
CCN(CC)CCCN1C(=O)C(=O)/C(=C(/O)c2c(C)nc3ccccn23)C1c1ccc(C)o1 (stereo unspecified) | 7.68% (inactive) | 3.45
CC(C)(C)c1ccc(C(=O)NCC(=O)OCN2C(=O)c3ccccc3C2=O)cc1 | 13.3% (inactive) | -3.45
O=P(O)(CP(=O)(c1ccccc1)c1ccccc1)c1ccccc1 | -14.4% (inactive) | 3.57
CC(C)C(NC(=O)c1ccc(Cl)cc1)C(=O)O (stereo unspecified) | 27.4% (inactive) | 16.2
CCCCCCSc1nsc(N)n1 | 30.6% (inactive) | 5.56
CCOCCn1c(C(C)C)nc2ccccc21 | -14.4% (inactive) | –

Reference: PubChem BioAssay AID688 (PCMD, 2007)
